Assay results as given in ChEMBL document CHEMBL5316296, “Indole Derivatives as New Structural Class of Potent and Antiproliferative Inhibitors of Monocarboxylate Transporter 1 (MCT1; SLC16A1)” (J Med Chem, 2023).
Calls of active or inactive are those of the source. The calls are words filed in the database; no cut-off is given here.

Columns and labels:
NIH3T3 = experiment: Cytotoxicity against mouse NIH3T3 cells assessed as cell viability incubated for 72 hrs by MTT assay; assay type: toxicity, cell-based; details: nih3t3, 72 h
Outline: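 NIH/3T3 murine embryonic fibroblasts (5000/well) screened at 10 and 50 μM compound for 72 h at 37 °C, 5% CO2. MTT readout (1 h), DMSO-dissolved formazan read at 570 nm, 690 nm background. DMSO and culture medium define 0 and 100% viability; at least three independent experiments.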

[1] = target: T1, Monocarboxylate transporter 4 (Homo sapiens) (UniProt O15427); experiment: Inhibition of MCT4 in human MDA-MB-231 cells assessed as inhibition of acidic lactate extrusion by measuring reduction in pH at 10 uM incubated for 12 hrs by BCECF-AM dye based fluorescence spectrophotometric analysis; assay type: cell-based
T1 sequence (whole entry): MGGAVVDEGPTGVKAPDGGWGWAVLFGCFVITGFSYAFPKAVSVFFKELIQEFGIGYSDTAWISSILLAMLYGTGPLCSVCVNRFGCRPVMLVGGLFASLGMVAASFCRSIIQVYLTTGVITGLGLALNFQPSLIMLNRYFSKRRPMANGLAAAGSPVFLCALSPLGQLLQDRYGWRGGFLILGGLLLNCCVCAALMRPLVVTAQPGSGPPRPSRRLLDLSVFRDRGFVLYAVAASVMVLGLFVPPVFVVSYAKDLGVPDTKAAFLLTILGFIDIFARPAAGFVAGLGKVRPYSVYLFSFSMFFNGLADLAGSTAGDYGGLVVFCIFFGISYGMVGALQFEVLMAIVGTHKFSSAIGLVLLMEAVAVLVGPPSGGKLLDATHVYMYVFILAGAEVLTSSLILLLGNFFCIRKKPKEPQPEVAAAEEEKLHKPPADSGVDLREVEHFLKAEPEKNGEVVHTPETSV
Outline: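 MDA-MB-231 cells (50,000/well) plated overnight, then treated with 10 μM compound for 12 h at 37 °C. Loaded with BCECF-AM (5 μM, 1 h), washed twice. Intracellular pH from emission ratio against per-plate calibration (pH 4.5–7.5 buffers with 10 μM nigericin and 10 μM valinomycin, 30 min, room temperature).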

[2] = Induction of doxorubicin sensitization in human A2780 ADR cells expressing ABCB1 assessed as doxorubicin at 3.5 uM incubated for 72 hrs by MTT assay; assay type: functional
Outline: (§1)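 ABCB1-expressing A2780/ADR cells (grown in RPMI-1640 with 10% FBS) were exposed to a doxorubicin dilution series, with or without a fixed test-compound level of 1.0, 2.0, 3.5 or 5.0 μM. Viability was read by MTT, with DMSO as 0% and medium as 100%. GI50 values come from at least three independent experiments and are compared with doxorubicin alone on sensitive A2780 cells.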

[3] = Induction of doxorubicin sensitization in human A549 cells expressing MCT1 assessed as doxorubicin GI50 at 50 nM incubated for 72 hrs by MTT assay; assay type: functional
Outline: (§2)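 A-549 cells (~5000/well) given test compound at fixed 50, 100 or 500 nM plus doxorubicin dilution series 50 nM–50 μM. Incubated 72 h at 37 °C, 5% CO2, then MTT readout.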

[4] = Induction of doxorubicin sensitization in human A2780 ADR cells expressing ABCB1 assessed as doxorubicin at 5 uM incubated for 72 hrs by MTT assay; assay type: functional; outline: as §1
[5] = Induction of doxorubicin sensitization in human A549 cells expressing MCT1 assessed as doxorubicin GI50 at 100 nM incubated for 72 hrs by MTT assay; assay type: functional; outline: as §2
[6] = Induction of doxorubicin sensitization in human A2780 ADR cells expressing ABCB1 assessed as doxorubicin at 1 uM incubated for 72 hrs by MTT assay; assay type: functional; outline: as §1
A549 = experiment: Antiproliferative activity against human A549 cells expressing MCT1 assessed as effect on cell viability incubated for 72 hrs in the presence of glucose by MTT assay; assay type: functional, cell-based
Outline: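 A-549 cells (5000/well) with compound over 72 h; glucose added every 12 h to give 25% or 50% of the original 4.5 g/L. Viability by MTT, absorbance 570 nm (690 nm background). DMSO and culture medium define 0 and 100%; at least three independent experiments.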

A2780 ADR = experiment: Induction of doxorubicin sensitization in human A2780 ADR cells expressing ABCB1 assessed as left shift of the concentration-effect curve at 5 uM incubated for 72 hrs by MTT assay; assay type: functional, cell-based
Outline: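 ABCB1-expressing A2780/ADR cells given test compound at 1.0, 2.0, 3.5 or 5.0 μM with a doxorubicin series; MTT viability readout. Shift of doxorubicin concentration-effect curve compared against parental A2780. DMSO and medium define 0 and 100%; at least three independent experiments.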

[7] = Induction of doxorubicin sensitization in human A2780 ADR cells expressing ABCB1 assessed as doxorubicin at 2 uM incubated for 72 hrs by MTT assay; assay type: functional; outline: as §1
[8] = Antiproliferative activity against human A2780 ADR cells expressing ABCB1 assessed as growth inhibition incubated for 72 hrs by MTT assay; assay type: functional
[9] = Growth inhibition of human A549 cells expressing MCT1 at 50 uM incubated for 72 hrs by MTT assay relative to control; assay type: toxicity, cell-based; details: read-out: GI

| Compound | inhibition [1] | Activity (NIH3T3) | other results |
| --- | --- | --- | --- |
| COC(=O)/C(C#N)=C/c1cn(CC(=O)Nc2cccc3ccccc23)c2ccccc12 | inactive | Non-Toxic |  |
| COC(=O)/C(C#N)=C/c1cn(CC(=O)Nc2ccc(OC)cc2)c2ccccc12 | inactive | Non-Toxic | GI50 [2]: 110 nM; GI50 [3]: 40 nM; GI50 [4]: 32.2 nM; GI50 [5]: 27.7 nM; GI50 [6]: 332 nM; Activity (A549): inactive; Activity (A2780 ADR): Active; GI50 [7]: 214 nM |
| N#C/C(=C\c1ccc(O)cc1)C(=O)O [alpha-CYANO-4-HYDROXYCINNAMIC ACID] |  | Non-Toxic |  |
| COc1cccc2c1C(=O)c1c(O)c3c(c(O)c1C2=O)C[C@@](O)(C(=O)CO)C[C@@H]3O[C@H]1C[C@H](N)[C@H](O)[C@H](C)O1 [DOXORUBICIN] |  |  | GI50 [8]: 802 nM |
| O=C(O)C(=O)CBr [BROMOPYRUVATE] |  |  | inhibition at 72 h, 50 µM [9]: ≥ 90% |
| COC(=O)/C(C#N)=C/c1cn(CC(=O)Nc2ccc(C)cn2)c2ccccc12 | inactive | Non-Toxic | GI50 [2]: 32.4 nM; GI50 [3]: 38.6 nM; GI50 [4]: 12.9 nM; GI50 [5]: 25.4 nM; GI50 [6]: 516 nM; Activity (A549): inactive; Activity (A2780 ADR): Active; GI50 [7]: 165 nM |
| COC(=O)/C(C#N)=C/c1cn(CC(=O)Nc2cccc(OC)c2)c2ccccc12 | inactive | Non-Toxic |  |
| COC(=O)/C(C#N)=C/c1cn(CC(=O)Nc2ccc3ccccc3c2)c2ccccc12 | inactive | Non-Toxic |  |
| COC(=O)/C(C#N)=C/c1cn(CC(=O)Nc2ccccc2OC)c2ccccc12 | inactive | Non-Toxic |  |

More lines, main results first:

| inhibition [1] | Compound | Activity (NIH3T3) | other results |
| --- | --- | --- | --- |
| inactive | COC(=O)/C(C#N)=C/c1cn(CC(=O)Nc2ccccc2)c2ccccc12 | Non-Toxic |  |
| inactive | COC(=O)/C(C#N)=C/c1cn(CC(=O)Nc2ccc(F)cc2)c2ccccc12 | Non-Toxic |  |
| inactive | COC(=O)/C(C#N)=C/c1cn(CC(=O)Nc2ccccc2C)c2ccccc12 | Non-Toxic |  |
| inactive | COC(=O)/C(C#N)=C/c1cn(CC(=O)Nc2ccc(C)cc2)c2ccccc12 | Non-Toxic |  |
| inactive | COC(=O)/C(C#N)=C/c1cn(CC(=O)Nc2c(Cl)cccc2Cl)c2ccccc12 | Non-Toxic |  |
| inactive | COC(=O)/C(C#N)=C/c1cn(CC(=O)Nc2cccnc2)c2ccccc12 | Non-Toxic |  |
| inactive | COC(=O)/C(C#N)=C/c1cn(CC(=O)Nc2ccc(Br)cc2)c2ccccc12 | Non-Toxic |  |
| inactive | COC(=O)/C(C#N)=C/c1cn(CC(=O)Nc2ccc(Br)cn2)c2ccccc12 | Non-Toxic |  |
| inactive | COC(=O)/C(C#N)=C/c1cn(CC(=O)Nc2ccc(Cl)cc2)c2ccccc12 | Non-Toxic |  |
| inactive | COC(=O)/C(C#N)=C/c1cn(CC(=O)Nc2ccccn2)c2ccccc12 | Non-Toxic |  |
